pIC50: −log10 of the molar value.
What was measured:
[1] = Drug uptake in tumor of SCID mouse xenografted with human UMUC3 cells at 0.125 micromol/kg, iv pretreated with compound followed by light irradiation at a dose of 135 J/cm2 and 75 mW/cm2 measured after 2 to 24 hrs by IVIS analysis; format: ADME, organism-based, Neoplasm; settings: in vivo, time 2-24 hrs, dose 0.125 µmol/kg
How it was run: (§1)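 Female SCID mice with UMUC3 flank/shoulder tumors, 3 per group. PS in 1% Tween80/5% dextrose given iv at 0.47, 0.25 or 0.125 μmol/kg. Whole-body fluorescence imaging by IVIS at several times after injection; average radiant efficiency measured in tumor, liver and skin.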

[2] = Drug uptake in human HNT1 cells at 3.2 uM incubated for 30 mins in DMEM media with 10% FBS followed by […] in compound-free medium by inverted fluorescence microscopic analysis; format: ADME, cell-based; settings: hnt1, 0.5 h, in the assay text read “in serum-free medium” for “in DMEM media with 10% FBS”
How it was run: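 Confluent HNT1 cultures (passage 116) given 3.2 μM PS for 30 min in serum-free medium, then 5 h in serum-containing medium with PS, then 15 h chase in serum medium without PS. Fluorescence recorded at 100X with varied camera exposures and quantified digitally; pixel signal normalized to time and cell number.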

[3] = Drug uptake in human HN-166 cells assessed as increase in drug retention retention at 3 uM in medium with 10% FBS incubated for 5 hrs followed by 40 hrs chase period by inverted fluorescence microscopic analysis; format: ADME, cell-based; settings: hn-166, 5 h
How it was run: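 Five-day co-cultures of HN-143 tumor epithelial cells and HN-166 tumor fibroblasts, both primary head & neck tumor cultures grown on collagen-1 under selective media. PS in 10% FBS medium for 5 h, then 40 h chase without PS. Phase-contrast and fluorescence images taken at 100X with 500 ms exposure; signal normalized to recording time and cell number.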

HN-85-1-3 = test: Photodynamic therapy in human HN-85-1-3 cells assessed as induction of STAT3 cross-linking treated with compound followed by diode laser irradiation at 3 J/cm2 by immunoblot analysis; format: functional, cell-based
How it was run: (§2)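 Primary HN-85-1-3 tumor epithelial cells loaded with graded PS doses; uptake quantified by fluorescence before light. Dishes irradiated at 37°C with 665 nm diode laser, 6 mW/cm², 3 J/cm² total. Cells lysed in RIPA immediately after light; STAT3 crosslinking and EGFR analysed by SDS-PAGE immunoblot.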

UMUC3 [4] = test: Photosensitizing activity in human UMUC3 cells assessed as reduction in cell viability pretreated with compound for 24 hrs followed by light irradiation at 1 J/cm2 and measured after 48 hrs by MTT assay; format: functional, cell-based; settings: UMUC3, light or radiation study
How it was run: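 Cells plated 0.01x10⁶ to 0.05x10⁶ cells/ml and allowed to adhere 24 h before photosensitizer was added, top dose 1600 nM with 2-fold serial dilutions. Plates received no light (0 J/cm²) or 1 J/cm² at 565 mW, 15 cm spot. After 48 h, MTT added for 3 h, formazan solubilized in DMSO and read at 570 nm; IC₅₀ fitted from dose-response.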

FaDu [5] = test: Photosensitizing activity in human FaDu cells assessed as reduction in cell viability pretreated with compound for 24 hrs followed by light irradiation at 1 J/cm2 and measured after 48 hrs by MTT assay; format: functional, cell-based; settings: light or radiation study
How it was run: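 Cells seeded at 0.01–0.05 x 10⁶ cells/ml; PS added 24 h after plating, top dose 1600 nM with 2-fold serial dilutions. Plates given 0 or 1 J/cm² light. MTT added 48 h later, formazan dissolved in DMSO, absorbance at 570 nm; IC50 from curve fitting.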

[6] = Drug uptake in skin of iv dosed SCID mouse xenografted with human UMUC3 cells by fluorescence imaging analysis; format: ADME, organism-based, Skin of body; settings: in vivo
[7] = Drug uptake in liver of SCID mouse xenografted with human UMUC3 cells at 0.25 micromol/kg, iv pretreated with compound followed by light irradiation at a dose of 135 J/cm2 and 75 mW/cm2 measured after 2 to 8 hrs by IVIS analysis; format: ADME, organism-based; settings: in vivo, time 2-8 hrs, dose 0.25 µmol/kg; how it was run: as §1
UMUC3 [8] = test: Photodynamic antitumor activity against human UMUC3 cells xenografted in SCID mouse assessed as tumor retention at 0.47 micromol/kg, iv pretreated with compound followed by light irradiation at a dose of 135 J/cm2 and 75 mW/cm2 measured at day 60 post dose relative to control; format: functional; settings: dose 0.47 µmol/kg; time 60 day
How it was run: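 UMUC3-bearing female SCID mice given iv PS in 1% Tween80/5% dextrose. Mice restrained and tumors irradiated at 665 nm, 135 J/cm² over 30 min at 75 mW/cm², at the time of maximal tumor uptake. Tumor regrowth measured daily for 60 days; mice euthanized above 400 mm³. Cure plotted as survival curves and compared by log-rank (Mantel-Cox) test.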

[9] = Drug uptake in human HN-85-1-3 cells assessed as photoreactivation by measuring fluorescence when irradiated with diode laser at 3J/cm2 by inverted fluorescence microscopic analysis (reference value: 0 FU); format: cell-based; how it was run: as §2
[10] = Photosensitizing activity in human HN-85-1-3 cells assessed as induction of STAT3 cross-linking pretreated with compound followed by diode laser irradiation at 3 J/cm2 by immunoblot analysis (reference value: 0 %); format: functional; how it was run: as §2
[11] = Drug uptake in liver of SCID mouse xenografted with FaDu cells at 0.47 to 0.125 micromol/kg, iv pretreated with compound followed by light irradiation at a dose of 135 J/cm2 and 75 mW/cm2 and measured at 24 hrs by IVIS analysis; format: ADME, organism-based; settings: in vivo, dose 0.47-0.125 µmol/kg
How it was run: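 Female SCID mice bearing FaDu tumors 4–5 mm in diameter, 3 per group. PS in 1% Tween80/5% dextrose given iv at 0.47, 0.25 or 0.125 μmol/kg. IVIS whole-body fluorescence imaged at several time points; average radiant efficiency measured in tumor, liver and skin.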

FaDu [12] = test: Photodynamic antitumor activity against human FaDu cells xenografted in SCID mouse assessed as cure rate at 0.125 micromol/kg, iv pretreated with compound followed by light irradiation at a dose of 135 J/cm2 and 75 mW/cm2 measured for 60 days post dose relative to control; format: functional; settings: dose 0.125 µmol/kg; time 60 day
How it was run: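 FaDu-bearing female SCID mice (5 per group per experiment) given iv PS at 0.47, 0.25 or 0.125 μmol/kg in Tween80/dextrose. Tumors irradiated 24 h post-injection at 665 nm, 135 J/cm², 75 mW/cm². Tumor growth measured daily for 60 days, with euthanasia above 400 mm³. Cure taken as tumor-free at day 60; survival analysed by log-rank test.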

[13] = Drug uptake in human FaDu clone 49 cells assessed as increase in drug retention at 1.6 uM in RPMI medium with 10% FBS followed by 48 hrs chase period by inverted fluorescence microscopic analysis

Drug uptake [1]: Active | Drug uptake [2]: Active | Drug uptake [3]: Active | Drug uptake [6]: Active | Drug uptake [7]: Active | Activity [9]: 9 FU | Drug uptake [11]: Active | Drug uptake [13]: Active
Compound: CCC1=C(C)c2cc3[nH]c(cc4nc(c5c6[nH]c(cc1n2)c(C)c6C(=O)C5)[C@@H](CCC(=O)OC)[C@@H]4C)c(C)c3C(C)OCc1cccc(C#Cc2cccc(Nc3ncnc4cc(OCCOC)c(OCCOC)cc34)c2)c1 (some centres undefined)
Activity (HN-85-1-3): Dose-dependent effect | pIC50 (UMUC3 [4]): 7.23 | pIC50 (FaDu [5]): 7.45 | Activity (UMUC3 [8]): 74% | Activity [10]: 0.5% | Activity (FaDu [12]): 0%

Reference: ChEMBL document CHEMBL4732136, “Synthesis, Tumor Specificity, and Photosensitizing Efficacy of Erlotinib-Conjugated Chlorins and Bacteriochlorins: Identification of a Highly Effective Candidate for Photodynamic Therapy of Cancer” (J Med Chem, 2021)
